According to publication PMC11261619 (Journal of Agricultural and Food Chemistry, 2024):

Columns and labels:
human OR11A1 = target: T1, human OR11A1 (Homo sapiens, UniProt Q9GZK7); assay: cAMP luminescence; type: cell-based; settings: for KFO screening signal on human OR11A1 relative to 3σ-threshold: each KFO 300 μmol/L, triplicate, normalized to response of OR11A1 to geosmin; for Concentration-dependent activation of OR11A1 (concentration–response validation): normalized to OR1A1 response to (R)-(−)-carvone (30 μmol/L), n = 3
T1 sequence (Q9GZK7 1-315): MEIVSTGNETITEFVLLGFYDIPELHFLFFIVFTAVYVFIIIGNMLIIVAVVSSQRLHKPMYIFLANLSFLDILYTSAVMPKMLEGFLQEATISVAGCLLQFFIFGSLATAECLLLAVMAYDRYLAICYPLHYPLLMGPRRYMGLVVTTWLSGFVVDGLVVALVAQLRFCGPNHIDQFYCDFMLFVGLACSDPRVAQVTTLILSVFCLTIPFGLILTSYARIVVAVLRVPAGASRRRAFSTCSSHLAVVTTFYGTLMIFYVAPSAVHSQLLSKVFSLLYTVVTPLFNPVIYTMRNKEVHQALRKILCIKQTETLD

doOR11A1 = target: T2, doOR11A1 (Dipodomys ordii, UniProt A0A1S3GF11); assay: cAMP luminescence; type: cell-based, Kangaroo rat (Dipodomys ordii)
T2 sequence (A0A1S3GF11 1-311): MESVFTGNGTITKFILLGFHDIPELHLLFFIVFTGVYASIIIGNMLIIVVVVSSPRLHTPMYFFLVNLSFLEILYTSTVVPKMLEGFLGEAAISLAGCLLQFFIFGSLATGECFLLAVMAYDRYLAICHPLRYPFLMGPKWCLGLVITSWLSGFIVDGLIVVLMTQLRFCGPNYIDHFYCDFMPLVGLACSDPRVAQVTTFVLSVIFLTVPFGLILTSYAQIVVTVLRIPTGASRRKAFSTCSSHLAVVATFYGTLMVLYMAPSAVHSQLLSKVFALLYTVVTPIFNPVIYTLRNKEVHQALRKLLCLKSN
How it was run: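 HEK-293 cells (DMEM, 4.5 g/L glucose, 10% FBS, 2 mM L-glutamine, penicillin/streptomycin; 37 °C, 5% CO2) co-transfected via ViaFect with the ortholog coding region in IL-6-HaloTag-pFN210A and pGloSensor-22F. Luminescence was averaged before and after odorant application, then baseline-subtracted and mock-subtracted. Responses were normalized to OR1A1 response to (R)-(−)-carvone (30 μmol/L). EC50 came from nonlinear sigmoidal regression; mean ± SD, n = 3–6 independent transfections.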

Row | SMILES | KFO screening signal on human OR11A1 relative to 3σ-threshold (human OR11A1) | Concentration-dependent activation of OR11A1 (concentration–response validation) (human OR11A1) | Sensitivity of kangaroo rat receptor compared to its human ortholog (doOR11A1; doOR11A1 vs human OR11A1) | Sensitivities of OR11A1 homologues across species compared to the human receptor (doOR11A1; homologues across species vs human OR11A1) | Efficacy of response to geosmin among OR11A1 orthologs (doOR11A1; normalized to OR1A1 response to (R)-(−)-carvone (30 μmol/L))
1 | CC12CCC(CC1)C(C)(C)O2 [1,8-cineol] | reached the 3σ-threshold | could not be validated |  |  | 
2 | C=Cc1ccc(O)cc1 [4-ethenylphenol] | above the 3σ-threshold | could not be validated |  |  | 
3 | CCCCC(=O)OCC [ethyl pentanoate] | above the 3σ-threshold | could not be validated |  |  | 
4 | C[C@H]1CCC[C@@]2(C)CCCC[C@]12O [geosmin, (4S,4aS,8aR)-4,8a-dimethyloctahydronaphthalen-4a(2H)-ol] |  |  | more than 100 fold | up to 100 fold | most effective responder
5 | CSCCCO [methionol, 3-(methylsulfanyl) Propanol (methionol)] | reached the 3σ-threshold | could not be validated |  |  | 
